Data published in ChEMBL document CHEMBL1130061, “Discovery and biological activity of orally active peptidyl trifluoromethyl ketone inhibitors of human neutrophil elastase” (J Med Chem, 1997).
Numbered stars: 1 amine (or outer) side, 2 acyl side, 3 side chain; on linkers, the order of the positions; unused ones are H or OH. Square brackets hold non-standard residues; d marks the D form. Peptide text beside a SMILES is read from it. * marks the point of attachment. ξ: configuration not given here. 4Abz = Nc1ccc(C(=O)O)cc1; CO = O=C([*:1])[*:2]; ξV = CC(C)C(N)C(=O)O; NHPh = c1ccc(N*)cc1; ξP = O=C(O)C1CCCN1; CF3 = FC(F)(F)*

Legend:
Neutrophil elastase = biological target: T1, Neutrophil elastase (Homo sapiens, UniProt P08246); test: Inhibitory activity against Human Neutrophil Elastase by HNE-catalyzed hydrolysis of MeO-Suc-Ala-Ala-Pro-Val-pNa
T1 sequence (P08246 whole entry): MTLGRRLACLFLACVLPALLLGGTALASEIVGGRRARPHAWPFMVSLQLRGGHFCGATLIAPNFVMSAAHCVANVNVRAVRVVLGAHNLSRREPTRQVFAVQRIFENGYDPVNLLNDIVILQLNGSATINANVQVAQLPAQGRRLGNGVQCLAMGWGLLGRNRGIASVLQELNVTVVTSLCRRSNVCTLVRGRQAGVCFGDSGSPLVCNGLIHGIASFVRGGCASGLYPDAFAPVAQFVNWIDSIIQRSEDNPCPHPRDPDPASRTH

Mesocricetus auratus [1] = species: Mesocricetus auratus; test: Reduction in wet lung weight relative to the body weight in hamsters
Mesocricetus auratus [2] = test: Oral administration at a dose of 37.5 mg/kg 30 min prior to HNE (100 mg/hamster) and reduction in the number of white blood cells was reported
Mesocricetus auratus [3] = test: Oral administration at a dose of 37.5 mg/kg 30 min prior to HNE and reduction in the number of white blood cells was reported
Cricetinae gen. sp. [4] = test: Inhibition at the oral dose of 25 mg/kg 30 min prior to […] dose of 10 microg of HNE in hamster; format: functional, Cricetulus griseus
Cricetinae gen. sp. [5] = test: Inhibition at the oral dose of 10 mg/kg 30 min prior to […] dose of 50 microg of HNE in hamster; format: functional, Cricetulus griseus
Procedure, shortened: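 Anesthetized hamsters received HNE (50 µg/hamster) intratracheally, with the compound given orally as a solution in 10% PEG/PBS 30 min beforehand. Lung hemorrhage was quantified 4 h later by spectrophotometric hemoglobin measurement in lung lavage. Percent inhibition is relative to HNE and saline controls: 100% equals saline, 0% equals HNE.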

Row | Compound | Ki (Neutrophil elastase) | Lw/Bw (Mesocricetus auratus [1]) | Reduction (Mesocricetus auratus [2]) | Reduction (Mesocricetus auratus [3]) | inhibition in vivo at 25 mg/kg (Cricetinae gen. sp. [4]) | inhibition in vivo at 10 mg/kg (Cricetinae gen. sp. [5])
1 | CC(C)[C@H](NC(=O)c1ccc(O)c(O)c1)C(=O)N1CCC[C@H]1C(=O)N[C@H](C(=O)C(F)(F)F)C(C)C | 16 nM | -73 | -41% |  |  | 
2 | CC(C)[C@H](NC(=O)Oc1ccc(F)cc1)C(=O)N1CCC[C@H]1C(=O)N[C@H](C(=O)C(F)(F)F)C(C)C | 0.63 nM | 63 | -67% |  |  | 
3 | CC(C)[C@H](NC(=O)c1c[nH]cn1)C(=O)N1CCC[C@H]1C(=O)N[C@H](C(=O)C(F)(F)F)C(C)C | 63 nM | -42 | -267% |  |  | 
4 | CC(C)[C@H](NC(=O)c1ccncc1)C(=O)N1CCC[C@H]1C(=O)N[C@H](C(=O)C(F)(F)F)C(C)C | 3.8 nM | -15 | -45% |  |  | 
5 | CC(C)[C@H](NS(=O)(=O)c1ccccc1)C(=O)N1CCC[C@H]1C(=O)N[C@H](C(=O)C(F)(F)F)C(C)C | 14 nM | 29 | -48% |  |  | 
6 | CC(C)C(NC(=O)C1CCCN1C(=O)[C@@H](NC(=O)CCC(=O)NS(=O)(=O)c1cccc2ccccc12)C(C)C)C(=O)C(F)(F)F (some centres not stated) | 6.1 nM | -80 | -212% |  |  | 
7 | CC(C)C(NC(=O)C1CCCN1C(=O)[C@@H](NC(=O)c1ccc(C(=O)NCCN(C)C)cc1)C(C)C)C(=O)C(F)(F)F (some centres not stated) | 5.4 nM | 20 |  | 71% |  | 
8 | COc1ccc(S(=O)(=O)N[C@H](C(=O)N2CCCC2C(=O)NC(C(=O)C(F)(F)F)C(C)C)C(C)C)cc1 (some centres not stated) | 8 nM | 29 | -42% |  |  | 
9 | CC(C)C(NC(=O)C1CCCN1C(=O)[C@@H](NC(=O)c1cc(C(=O)O)cc(C(=O)O)c1)C(C)C)C(=O)C(F)(F)F (some centres not stated) | 43 nM | -45 | -105% |  |  | 
10 | CC(C)[C@H](NC(=O)N1CCOCC1)C(=O)N1CCC[C@H]1C(=O)N[C@H](C(=O)C(F)(F)C(F)(F)F)C(C)C | 170 nM |  |  |  | 69% | 
11 | CC(C)[C@H](NC(=O)Oc1ccccc1)C(=O)N1CCC[C@H]1C(=O)N[C@H](C(=O)C(F)(F)F)C(C)C | 1.3 nM | 62 |  | 77% |  | 91%
12 | CC(C)C(NC(=O)C1CCCN1C(=O)[C@H](C(C)C)N(CCCc1ccccc1)CCCc1ccccc1)C(=O)C(F)(F)F.Cl (some centres not stated) | 1.7 nM | -23 | -39% |  |  | 
13 | COc1ccc(C(=O)N[C@H](C(=O)N2CCC[C@H]2C(=O)N[C@H](C(=O)C(F)(F)F)C(C)C)C(C)C)cc1 |  | 77 |  | 91% |  | 84%
14 | CC(C)c1cc(C(C)C)c(S(=O)(=O)N[C@H](C(=O)N2CCCC2C(=O)NC(C(=O)C(F)(F)F)C(C)C)C(C)C)c(C(C)C)c1 (some centres not stated) | 3.2 nM | -17 | -186% |  |  | 
15 | CCOC(=O)c1ccc(/C=C/C(=O)N[C@H](C(=O)N2CCCC2C(=O)NC(C(=O)C(F)(F)F)C(C)C)C(C)C)cc1 (some centres not stated) | 0.43 nM | -122 | -48% |  |  | 
16 | CC(C)C(NC(=O)C1CCCN1C(=O)[C@@H](NC(=O)c1cc2ccccc2cc1C(=O)O)C(C)C)C(=O)C(F)(F)F (some centres not stated) | 1.7 nM | 23 |  | 53% |  | 
17 | CC(=O)Oc1cc(OC(C)=O)cc(C(=O)N[C@H](C(=O)N2CCCC2C(=O)NC(C(=O)C(F)(F)F)C(C)C)C(C)C)c1 (some centres not stated) | 60 nM |  | -12% |  |  | 

Row | Compound | Ki (Neutrophil elastase) | Lw/Bw (Mesocricetus auratus [1]) | Reduction (Mesocricetus auratus [2]) | Reduction (Mesocricetus auratus [3]) | inhibition in vivo at 25 mg/kg (Cricetinae gen. sp. [4]) | inhibition in vivo at 10 mg/kg (Cricetinae gen. sp. [5])
18 | CC(C)C(NC(=O)C1CCCN1C(=O)[C@@H](NC(=O)c1ccc(Oc2ccccc2)cc1)C(C)C)C(=O)C(F)(F)F (some centres not stated) | 0.41 nM | 31 |  | 78% |  | 
19 | COc1ccc(C(=O)N[C@H](C(=O)N2CCCC2C(=O)NC(C(=O)C(F)(F)F)C(C)C)C(C)C)cc1OC (some centres not stated) | 1.1 nM | 66 |  | 46% |  | 
20 | CC(C)C(NC(=O)C1CCCN1C(=O)[C@@H](NC(=O)c1ccc(N(C)C)cc1)C(C)C)C(=O)C(F)(F)F (some centres not stated) | 2.5 nM | 36 |  | 0% |  | 
21 | CC(C)C(NC(=O)C1CCCN1C(=O)[C@@H](NC(=O)c1ccc2ccccc2c1)C(C)C)C(=O)C(F)(F)F (some centres not stated) | 0.87 nM | 43 |  | 73% |  | 
22 | COC(=O)c1ccc(C(=O)N[C@H](C(=O)N2CCCC2C(=O)NC(C(=O)C(F)(F)F)C(C)C)C(C)C)cc1 (some centres not stated) | 1.8 nM | 49 |  | 56% |  | 
23 | CC(C)[C@H](NC(=O)c1ccc(C(=O)N2CCOCC2)cc1)C(=O)N1CCC[C@H]1C(=O)N[C@H](C(=O)C(F)(F)C(F)(F)F)C(C)C | 25 nM |  |  |  | 74% | 
24 | CC(C)C(NC(=O)C1CCCN1C(=O)[C@@H](NC(=O)c1ccc([N+](=O)[O-])cc1)C(C)C)C(=O)C(F)(F)F (some centres not stated) | 1.2 nM | 54 |  | 4% |  | 
25 | CC(C)C(NC(=O)C1CCCN1C(=O)[C@@H](NS(=O)(=O)c1ccc([N+](=O)[O-])cc1)C(C)C)C(=O)C(F)(F)F (some centres not stated) | 5.2 nM | -36 | -118% |  |  | 
26 | CC(C)[C@H](NC(=O)C(F)(F)F)C(=O)N1CCC[C@H]1C(=O)N[C@H](C(=O)C(F)(F)F)C(C)C (HELM PEPTIDE1{[O=C(C(F)(F)F)[*:2]].V.P.V.[FC(F)(F)[*:1]]}$$$$V2.0) | 15 nM | 67 |  | 91% |  | 
27 | CC(C)[C@H](NC(=O)c1ccccc1)C(=O)N1CCC[C@H]1C(=O)N[C@H](C(=O)C(F)(F)F)C(C)C (HELM PEPTIDE1{[O=C(c1ccccc1)[*:2]].V.P.V.[FC(F)(F)[*:1]]}$$$$V2.0) | 6.8 nM | 62 | -7% |  |  | 
28 | CC(C)[C@H](NC(=O)c1cccnc1)C(=O)N1CCC[C@H]1C(=O)N[C@H](C(=O)C(F)(F)F)C(C)C (HELM PEPTIDE1{[O=C(c1cccnc1)[*:2]].V.P.V.[FC(F)(F)[*:1]]}$$$$V2.0) | 7.8 nM | -6 |  | 23% |  | 
29 | CC(=O)N[C@H](C(=O)N1CCC[C@H]1C(=O)N[C@H](C(=O)C(F)(F)F)C(C)C)C(C)C (HELM PEPTIDE1{[ac].V.P.V.[FC(F)(F)[*:1]]}$$$$V2.0) | 45 nM | 8 | -120% |  |  | 
30 | CCCN(CC(=O)N[C@H](C(=O)N1CCC[C@H]1C(=O)N[C@H](C(=O)C(F)(F)F)C(C)C)C(C)C)C(C)=O (HELM PEPTIDE1{[ac].[CCCN(CC(=O)[*:2])[*:1]].V.P.V.[FC(F)(F)[*:1]]}$$$$V2.0) | 2 nM | 24 |  | 78% |  | 
31 | CC(=O)N(CC(=O)N[C@H](C(=O)N1CCC[C@H]1C(=O)N[C@H](C(=O)C(F)(F)F)C(C)C)C(C)C)Cc1ccccc1 (HELM PEPTIDE1{[ac].[O=C(CN(Cc1ccccc1)[*:1])[*:2]].V.P.V.[FC(F)(F)[*:1]]}$$$$V2.0) | 0.96 nM | 20 |  | 36% |  | 
32 | CC(C)C(NC(=O)C1CCCN1C(=O)[C@@H](NC(=O)Nc1ccc(C(=O)O)cc1)C(C)C)C(=O)C(F)(F)F (some centres not stated) ({4Abz-CO}-Val-[ξP]-[ξV]-CF3) | 10 nM | -1 |  | 48% |  | 
33 | CC(C)[C@H](NC(=O)Nc1ccccc1)C(=O)N1CCC[C@H]1C(=O)N[C@H](C(=O)C(F)(F)F)C(C)C ({NHPh-CO}-Val-Pro-Val-CF3) | 2.6 nM | -2 | -184% |  |  | 
